Cytotoxicity data for 70 molecules are collected here from ChEMBL document CHEMBL4513216, “Probing the Open Global Health Chemical Diversity Library for Multistage-Active Starting Points for Next-Generation Antimalarials” (ACS Infect Dis, 2020).

Each structure is given as a SMILES string.

The nature of this data set: Toxicity liver stage against HepG2, at 10uM. Format: cell-based. On the set-up: test concentration 10 uM, cell line HepG2-A16-CD81EGFP. As to conditions: human, HepG2-A16-CD81EGFP cells; read-out: INHIBITION
Summed up: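 Uninfected HepG2-A16-CD81EGFP cells, 3 × 10^3 per well, 1536-well, plated on prespotted compound at 10 μM final, parasite-free screening media added to match infected plates; puromycin 10 μM positive, DMSO 0.5% negative; run in parallel with 48 h PbLuc assay at 37 °C, 5% CO2; viability by CellTiter-Glo luminescence, normalized to controls.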
`Fc1ccc(CN2CCOC[C@H](Oc3cccnc3)C2)cc1`: the cytotoxicity at 10 µM is 7.35%.

Take `COCC(=O)N1CCN(C(C)=O)C[C@@H]1C(=O)OC`: the cytotoxicity at 10 µM is 2.43%.

As to `CCCNC(=O)C1CCCN(c2ccc3nncn3n2)C1` (stereo not given), the cytotoxicity at 10 µM amounted to 10.7%.

On to `O=C(O)CCn1ccc(=O)c2cc(F)ccc21`, for which the cytotoxicity at 10 µM came to 1.09%.

As for `CCCNC(=O)CSc1nnc2[nH]c(=O)c3c(n12)CCCC3`, the cytotoxicity at 10 µM is -83.3%.

Regarding `CCOc1ccc(S(=O)(=O)NCCCc2ccc(N(C)C)cc2)cc1C`, the cytotoxicity at 10 µM was 0.279%.

On to `O=C(Nc1cccc(OC(F)F)c1)C1CN(S(=O)(=O)C2CC2)C1`, for which the cytotoxicity at 10 µM came to 0.696%.

With `O=S(=O)(NCCC(O)c1cccs1)c1c(F)cccc1F` (stereo not given), the cytotoxicity at 10 µM was -0.00815%.

Take `CN(C)C(=O)c1ccc2ccc(N3CCN(CC4CC4)CC3)n2c1`: the cytotoxicity at 10 µM worked out at 4.14%.

`CN(C)C(=O)c1cc2c(nc1NCC1CC1)CCN(CC1CC1)CC2`: the cytotoxicity at 10 µM was found to be 7.54%.

With `O=C(COc1coc(CN2CCCCC2)cc1=O)c1ccc(Cl)cc1`, the cytotoxicity at 10 µM is 3.13%.

Take `Cc1nc2c(N3CCN(Cc4ccccc4)CC3)nc(N)nc2n1C`: the cytotoxicity at 10 µM worked out at 5.61%.

For the molecule `CCN(Cc1c(C)nn(CC)c1C)S(=O)(=O)c1cnn(C)c1C`, the cytotoxicity at 10 µM is 9.65%.

Turning to `CN(C)S(=O)(=O)N1CCCCCC1c1cc(-c2ccc(F)cc2)no1` (stereo not given), the cytotoxicity at 10 µM worked out at 10.6%.

For the molecule `COc1ccccc1CN1CCC(c2nccc(C)n2)C1` (stereo not given), the cytotoxicity at 10 µM was 3.44%.

`COc1ccc(CN2CC[C@H](NC(C)=O)[C@@H](O)CC2)c(F)c1`: the cytotoxicity at 10 µM is -11.1%.

On to `CC(=O)N1CCCC1c1cccc(Cc2ccccc2Cl)n1` (stereo not given), for which the cytotoxicity at 10 µM was 1.58%.

`CC(C)n1ccnc1CN1CCOC(C)(C(=O)N2CCOCC2)C1` (stereo not given): the cytotoxicity at 10 µM was -8.58%.

Regarding `Oc1nc(N2CCOCC2)nc2c1CCN(Cc1ccc(F)cc1)CC2`, the cytotoxicity at 10 µM is -4.14%.

In the case of `O=C(N[C@@H]1CCC[C@@H](n2ccnc2)[C@@H]1O)c1ccc2c(c1)CCCC2`, the cytotoxicity at 10 µM is -11.3%.

With `CS(=O)(=O)N1Cc2ccccc2CC2(CCN(Cc3ccncc3)C2)C1` (stereo not given), the cytotoxicity at 10 µM worked out at 4.59%.

Take `COc1ccccc1/C=C/CNCC1CCc2nncn2C1` (stereo not given): the cytotoxicity at 10 µM was 3.91%.

Consider `O=C(NCC1CCS(=O)(=O)C1)N(Cc1ccco1)C1CC1` (stereo not given), for which the cytotoxicity at 10 µM was -136%.

`COCCN(Cc1ccccn1)C(=O)Nc1cccnc1N1CCCC1`: the cytotoxicity at 10 µM was 4.03%.

With `COc1ccc(OC)c(CCNC(=O)CCC2CCCO2)c1` (stereo not given), the cytotoxicity at 10 µM came to 2.34%.

Consider `O=C(CN1CCCC1COc1ccccc1)NCc1ccccn1` (stereo not given), for which the cytotoxicity at 10 µM is -0.764%.

For `CCC1(CNC(=O)NC(c2nnc3n2CCC3)C(C)C)CCC1` (stereo not given), the cytotoxicity at 10 µM was 0.864%.

With `Cc1cc(F)ccc1-n1cc(O)c(C(N)=O)n1`, the cytotoxicity at 10 µM is -9.55%.

Take `CCC(CC)n1ncc(C(=O)NS(=O)(=O)c2ccsc2)c1C`: the cytotoxicity at 10 µM was -3.01%.

Regarding `Cc1nccn1-c1ccc(CNC(=O)c2ccc(O)nc2)cn1`, the cytotoxicity at 10 µM worked out at 1.75%.

For `Cn1cccc(NC(=O)N2CCC(COCc3ccccc3)C2)c1=O` (stereo not given), the cytotoxicity at 10 µM turned out to be 3.67%.

`O=C(NCCc1nnc2n1CCC2)N1CCC2(CCCCC2)C1`: the cytotoxicity at 10 µM turned out to be 14.7%.

As for `O=C(c1ccoc1)N1CC[C@@H]2O[C@@H](COCC3CCOCC3)CC[C@@H]21`, the cytotoxicity at 10 µM was -76.2%.

On to `CC(C)NC(=O)N1CCC2(COCc3cnc(-c4cccnc4)nc32)C1` (stereo not given), for which the cytotoxicity at 10 µM was 1.77%.

For `COc1cc(-c2cc(=O)[nH]cn2)cc(OC)c1OC`, the cytotoxicity at 10 µM is -12.5%.

For `Cc1nc(CC(=O)N2CCCC2c2nc(-c3ccccc3)no2)cs1` (stereo not given), the cytotoxicity at 10 µM was 7.01%.

On to `CCc1oc(C(=O)N(C)Cc2ccncc2)cc1CN(CC)CC`, for which the cytotoxicity at 10 µM is -1.81%.

In the case of `CSCCCN1CC[C@@]2(O)CCN(c3ncccn3)C[C@H]2C1`, the cytotoxicity at 10 µM was -4.53%.

`NCc1cn(CC2CCCN(C(=O)NCCc3ccc(F)cc3)C2)nn1` (stereo not given): the cytotoxicity at 10 µM worked out at 17.2%.

With `CCNc1ncc(C(=O)NCc2ccc(F)c(C(F)(F)F)c2)cn1`, the cytotoxicity at 10 µM was -5.96%.

For the molecule `CCc1ccccc1OC1CN(C(=O)c2ccsc2)C1`, the cytotoxicity at 10 µM is 7.46%.

As for `c1csc(CN2CCCN(c3ncnc4[nH]ccc34)CC2)c1`, the cytotoxicity at 10 µM was found to be 5.51%.

With `Cc1ccc(N2CCN(C(=O)CCc3n[nH]c(C)c3C)CC2=O)cc1`, the cytotoxicity at 10 µM worked out at 4.78%.

Regarding `O=C1NCC2(CCCN(C(=O)c3ccc4c(c3)CCCO4)CC2)O1` (stereo not given), the cytotoxicity at 10 µM is -19.7%.

Take `CCNC(=O)CCN1CCC(c2cc(N3CCOCC3)nc(C)n2)CC1`: the cytotoxicity at 10 µM was -10.8%.

Regarding `Cc1ccc2c(c1)c(CNC(=O)C1CC(=O)N(C3CCCC3)C1)nn2C` (stereo not given), the cytotoxicity at 10 µM was -19.9%.

On to `Cc1cc(C)n(CC(=O)N(C)Cc2csc(-c3cccs3)n2)c(=O)n1`, for which the cytotoxicity at 10 µM came out at 32.2%.

As for `COc1cccc(N2CCN(Cc3ccc(NC(C)=O)cc3)CC2=O)c1`, the cytotoxicity at 10 µM was -15.4%.

For the molecule `CCOCn1cc(NC(=O)C2CCN(S(C)(=O)=O)CC2)cn1`, the cytotoxicity at 10 µM was -10.7%.

On to `CS(=O)(=O)N1CCC(O)(Cn2c(C3CC3)nc3ccccc3c2=O)CC1`, for which the cytotoxicity at 10 µM was determined as 3.06%.

As for `CC(C)(C)OC(=O)N1CCN(C(=O)CCn2cccn2)CC1`, the cytotoxicity at 10 µM was -14.6%.

In the case of `CC(C)n1cc(CN2CCCN(C(=O)C(C)n3cccn3)CC2)cn1` (stereo not given), the cytotoxicity at 10 µM was -17.9%.

With `Cc1nn(C)c(Cl)c1C1CCCN1C(=O)c1ccncc1` (stereo not given), the cytotoxicity at 10 µM was -11.2%.

Turning to `CN1CCN(c2cc(CNC(=O)c3ccc(Cl)o3)ccn2)CC1`, the cytotoxicity at 10 µM is -9.69%.

On to `CN(C)c1ccc(C(=O)N2CCCC(n3cccn3)C2)cn1` (stereo not given), for which the cytotoxicity at 10 µM was -11.5%.

`Cc1cnc(CNC(=O)N(CCCO)C2CCc3ccccc32)s1` (stereo not given): the cytotoxicity at 10 µM was -17.2%.

As for `CCCOc1cc(C)ccc1NC(=O)N(C)Cc1cnn(C)c1`, the cytotoxicity at 10 µM is -11.1%.

As for `NC(=O)N1CCC(C(=O)NCc2nncn2-c2ccccc2)CC1`, the cytotoxicity at 10 µM is -18.7%.

Regarding `Cc1nc(C)n(C2CCCN(C(=O)c3ncoc3C(C)C)C2)n1` (stereo not given), the cytotoxicity at 10 µM was -17%.

Turning to `Cc1cnn(CCC(=O)N2CCCC(c3nc(C)no3)C2)c1` (stereo not given), the cytotoxicity at 10 µM was -1.59%.

Turning to `O=C([C@@H]1CCO[C@@H]2CCN(Cc3ccsc3)C[C@@H]21)N1CCCC1`, the cytotoxicity at 10 µM was -81.4%.

Take `Cc1cccc(CN2C(=O)C[C@H]3[C@@H]2CCN3Cc2ccccn2)n1`: the cytotoxicity at 10 µM was determined as 6.97%.

Consider `CCN1CCC2(CCN(Cc3ccc(OC)cc3)CC2)C1=O`, for which the cytotoxicity at 10 µM is -0.0368%.

With `Cn1nccc1-c1nnn2c1COC(CNCc1nccs1)C2` (stereo not given), the cytotoxicity at 10 µM is -1.07%.

With `O=C(NC1CC1)[C@H]1C[C@H]2OCC[C@H]2N(Cc2ccc3ccccc3n2)C1`, the cytotoxicity at 10 µM was -62.6%.

For `CN(C)[C@@H]1CCN(C(=O)c2ccsc2)[C@H]1Cc1cccnc1`, the cytotoxicity at 10 µM is -66.7%.

Consider `CN(C[C@@H]1CCC[C@@H]2CN(c3ncccn3)C[C@@H]21)C1CC1`, for which the cytotoxicity at 10 µM stood at 5.18%.

In the case of `CC(=O)N1CC(=O)N(c2ccccc2)CC12CCN(Cc1ccoc1)C2` (stereo not given), the cytotoxicity at 10 µM was -1.51%.

On to `CC(C)NCC1(COc2ccccc2)C[C@@H](O)[C@@H](O)C1` (stereo not given in full), for which the cytotoxicity at 10 µM was found to be 0.67%.

`CC(=O)N1C[C@H]2CC[C@@H](C1)N(S(=O)(=O)c1ccc(C#N)cc1Cl)C2`: the cytotoxicity at 10 µM was determined as 1.33%.
